This passage reports IC50 and Ratio IC50 results from ChEMBL document CHEMBL1156908, “Characterization of tunable piperidine and piperazine carbamates as inhibitors of endocannabinoid hydrolases” (J Med Chem, 2010).

Experiment [1] addresses T1, Fatty-acid amide hydrolase 1 (Mus musculus, UniProt O08914).
T1 sequence (O08914 whole entry): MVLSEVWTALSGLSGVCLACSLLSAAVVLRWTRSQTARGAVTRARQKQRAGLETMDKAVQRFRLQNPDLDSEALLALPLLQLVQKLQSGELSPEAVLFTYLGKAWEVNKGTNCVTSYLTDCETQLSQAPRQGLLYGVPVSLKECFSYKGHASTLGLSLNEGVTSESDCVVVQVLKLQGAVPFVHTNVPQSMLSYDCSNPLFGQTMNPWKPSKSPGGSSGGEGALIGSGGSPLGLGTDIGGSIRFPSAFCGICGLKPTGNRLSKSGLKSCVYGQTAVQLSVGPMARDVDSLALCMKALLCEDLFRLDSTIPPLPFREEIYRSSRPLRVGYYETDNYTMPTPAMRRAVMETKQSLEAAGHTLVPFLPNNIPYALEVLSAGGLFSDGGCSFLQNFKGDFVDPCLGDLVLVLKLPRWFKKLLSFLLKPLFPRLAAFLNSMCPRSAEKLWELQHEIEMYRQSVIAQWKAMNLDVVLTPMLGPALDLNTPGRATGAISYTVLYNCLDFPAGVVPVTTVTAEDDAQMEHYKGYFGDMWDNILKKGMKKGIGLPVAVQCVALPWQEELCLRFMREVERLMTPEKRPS
In words: Inhibition of FAAH in mouse brain membrane. Type of experiment: cell membranes. In a few lines:
(§1)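 Mouse brain membrane fraction (Dounce homogenized in PBS pH 7.5, 1,400 × g debris spin, 64,000 × g 45 min pellet, resuspended) at 1 mg/ml in PBS. Inhibitor preincubated 30 min at 37°C, then FP-rhodamine 1 μM final for 30 min at 25°C. SDS-PAGE with in-gel fluorescence scanning. IC50 from fitted integrated band intensities, mean of at least triplicates.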

Experiment [2] concerns the target T2, Monoacylglycerol lipase ABHD6 (Mus musculus, UniProt Q8R2Y0).
T2 sequence (Q8R2Y0 whole entry): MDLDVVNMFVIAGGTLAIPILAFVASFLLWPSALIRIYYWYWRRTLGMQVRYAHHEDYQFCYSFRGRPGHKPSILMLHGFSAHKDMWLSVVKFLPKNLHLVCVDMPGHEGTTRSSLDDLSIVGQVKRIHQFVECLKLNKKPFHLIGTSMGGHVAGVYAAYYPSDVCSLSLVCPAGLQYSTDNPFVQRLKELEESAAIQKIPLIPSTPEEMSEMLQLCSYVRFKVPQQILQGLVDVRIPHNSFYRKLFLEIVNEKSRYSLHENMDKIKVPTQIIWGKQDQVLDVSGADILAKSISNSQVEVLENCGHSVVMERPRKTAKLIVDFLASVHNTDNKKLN
In words: Inhibition of ABHD6 in mouse brain membrane. The experiment is classed as cell membranes. In a few lines: as §1

Experiment [3] addresses T3, Patatin-like phospholipase domain-containing protein 6 (Mus musculus, UniProt Q3TRM4).
T3 sequence (Q3TRM4 whole entry): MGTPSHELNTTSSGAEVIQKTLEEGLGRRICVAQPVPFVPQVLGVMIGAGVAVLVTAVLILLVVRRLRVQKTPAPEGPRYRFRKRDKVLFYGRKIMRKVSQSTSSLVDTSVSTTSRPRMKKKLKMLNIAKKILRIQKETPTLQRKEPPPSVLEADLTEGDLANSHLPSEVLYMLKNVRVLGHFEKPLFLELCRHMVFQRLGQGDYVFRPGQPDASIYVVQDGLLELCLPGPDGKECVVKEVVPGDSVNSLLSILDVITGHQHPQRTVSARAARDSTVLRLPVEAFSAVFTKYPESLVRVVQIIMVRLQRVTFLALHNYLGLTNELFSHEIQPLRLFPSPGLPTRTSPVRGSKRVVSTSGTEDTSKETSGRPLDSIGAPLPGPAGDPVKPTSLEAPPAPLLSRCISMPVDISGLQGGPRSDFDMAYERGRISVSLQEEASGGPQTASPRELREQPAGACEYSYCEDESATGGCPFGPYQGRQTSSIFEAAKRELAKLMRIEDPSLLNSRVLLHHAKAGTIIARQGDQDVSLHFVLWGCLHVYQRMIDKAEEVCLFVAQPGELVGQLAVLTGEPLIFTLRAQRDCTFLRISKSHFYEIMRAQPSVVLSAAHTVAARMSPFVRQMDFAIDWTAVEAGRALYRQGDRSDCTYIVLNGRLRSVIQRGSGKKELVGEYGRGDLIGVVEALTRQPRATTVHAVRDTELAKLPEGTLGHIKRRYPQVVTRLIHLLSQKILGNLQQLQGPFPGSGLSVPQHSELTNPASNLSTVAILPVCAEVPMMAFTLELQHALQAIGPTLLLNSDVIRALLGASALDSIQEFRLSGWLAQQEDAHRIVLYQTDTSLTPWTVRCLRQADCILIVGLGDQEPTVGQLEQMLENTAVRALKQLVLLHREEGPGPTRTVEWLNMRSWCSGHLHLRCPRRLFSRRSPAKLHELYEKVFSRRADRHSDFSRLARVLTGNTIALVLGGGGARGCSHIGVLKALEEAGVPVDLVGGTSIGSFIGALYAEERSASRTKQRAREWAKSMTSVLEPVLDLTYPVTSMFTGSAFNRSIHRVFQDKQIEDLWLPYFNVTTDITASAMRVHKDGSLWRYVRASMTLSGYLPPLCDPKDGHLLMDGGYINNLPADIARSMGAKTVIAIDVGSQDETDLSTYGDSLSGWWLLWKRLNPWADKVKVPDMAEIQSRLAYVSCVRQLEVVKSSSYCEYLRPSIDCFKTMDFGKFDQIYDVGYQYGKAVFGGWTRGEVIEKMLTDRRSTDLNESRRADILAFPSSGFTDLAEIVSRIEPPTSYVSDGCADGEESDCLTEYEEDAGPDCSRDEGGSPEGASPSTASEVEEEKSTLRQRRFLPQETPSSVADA
In words: Inhibition of NTE in mouse brain membrane. The experiment is classed as cell membranes. In a few lines:
as §1

The next experiment concerns the target T4, Monoglyceride lipase (Mus musculus, UniProt O35678).
T4 sequence (O35678 whole entry): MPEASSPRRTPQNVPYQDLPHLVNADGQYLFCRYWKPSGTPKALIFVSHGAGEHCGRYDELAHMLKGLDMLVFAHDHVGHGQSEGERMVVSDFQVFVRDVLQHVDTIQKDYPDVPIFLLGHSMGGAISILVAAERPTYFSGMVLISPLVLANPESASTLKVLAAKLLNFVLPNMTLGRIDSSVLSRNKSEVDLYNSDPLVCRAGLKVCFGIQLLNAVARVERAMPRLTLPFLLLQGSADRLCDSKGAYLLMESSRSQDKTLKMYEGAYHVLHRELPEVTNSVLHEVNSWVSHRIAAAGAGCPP
The experiment in a line: Inhibition of MAGL in mouse brain membrane. The experiment is classed as cell membranes. Summed up: as §1

Another experiment is filed under the species Mus musculus. In words: Selectivity ratio of IC50 for mouse FAAH to IC50 for mouse MAGL. Summed up: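 Competitive ABPP on mouse brain membrane proteome (Dounce-homogenized in PBS pH 7.5, 64,000 × g pellet, resuspended), diluted to 1 mg/ml in PBS. Inhibitor preincubated 30 min at 37°C, then FP-rhodamine 1 μM final for 30 min at 25°C. SDS-PAGE and in-gel fluorescence scanning. IC50s for FAAH and MAGL come from integrated band intensities, means of ≥3 runs; the ratio is taken from these.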

On to `O=C(Oc1ccc([N+](=O)[O-])cc1)N1CCN(Cc2cc(-c3ccccc3)cs2)CC1`, for which the IC50 (usually the point on the concentration scale where inhibition reaches its midpoint) is 280 nM in experiment [1], 1000 nM in experiment [2], 890 nM in experiment [3] and 10 nM at Monoglyceride lipase.

Molecule `O=C(Oc1ccc([N+](=O)[O-])cc1)N1CCC(C(O)(c2ccc3c(c2)OCO3)c2ccc3c(c2)OCO3)CC1` registered an IC50 in experiment [2] of 3270 nM.

With `O=C(Oc1ccc([N+](=O)[O-])cc1)N1CCN(C2c3ccccc3Oc3ccccc32)CC1`, in the experiment filed under Mus musculus, the Ratio IC50 worked out at 2. The figures for the IC50 (in experiment [1]; in experiment [2]; at Monoglyceride lipase) were 9000 nM, 2120 nM and 6120 nM, respectively.

Consider `O=C(Oc1ccc([N+](=O)[O-])cc1)N1CCN(Cc2ccc3ccccc3c2)CC1`, for which the IC50 in experiment [1] worked out at 380 nM; in experiment [2] it was 150 nM; in experiment [3], 1100 nM; against Monoglyceride lipase it was 70 nM.

Turning to `COc1ccc(C(O)(c2ccc(OC)cc2)C2CCN(C(=O)Oc3ccc([N+](=O)[O-])cc3)C2)cc1` (stereo not drawn), the concentration for half-maximal inhibition (IC50) (in experiment [1]; in experiment [2]; on Monoglyceride lipase) was above 50000 nM in each case.

As for `O=C(Oc1ccc([N+](=O)[O-])cc1)N1CCN(Cc2ccc(-c3ccccc3)o2)CC1`, the IC50 is 20 nM in experiment [1], 220 nM in experiment [2], 250 nM in experiment [3] and 90 nM at Monoglyceride lipase.

For the molecule `O=C(Oc1ccc([N+](=O)[O-])cc1)N1CCN(C(c2ccc(F)cc2)c2ccc(F)cc2)CC1`, the Ratio IC50 in the experiment listed under Mus musculus is 27. The IC50 in experiment [1] came out at 5410 nM; in experiment [2], 900 nM; on Monoglyceride lipase it was 200 nM.

As for `O=C(Oc1ccc([N+](=O)[O-])cc1)N1CCN(Cc2ccc(-c3ccccc3)cc2)CC1`, the IC50 in experiment [1] amounted to 4600 nM; in experiment [2], 1650 nM; in experiment [3], 4270 nM; against Monoglyceride lipase, 15 nM.

For the molecule `COc1ccc(C(O)(c2ccc(OC)c(OC)c2)C2CCN(C(=O)Oc3ccc([N+](=O)[O-])cc3)CC2)cc1OC`, the half-inhibitory concentration (IC50) in experiment [1] was above 50000 nM; in experiment [2], 6960 nM; against Monoglyceride lipase, 1300 nM.

`COc1cc(OCc2ccccc2)ccc1CN1CCN(C(=O)Oc2ccc([N+](=O)[O-])cc2)CC1`: the IC50 in experiment [1] turned out to be 930 nM; in experiment [2] it was 310 nM; in experiment [3], 420 nM; against Monoglyceride lipase, 90 nM.

Consider `O=C(Oc1ccc([N+](=O)[O-])cc1)N1CCN(Cc2ccc(-c3ccccc3)s2)CC1`, for which the IC50 was 40 nM in experiment [1], 220 nM in experiment [2], 80 nM in experiment [3] and 50 nM against Monoglyceride lipase.

In the case of `O=C(Oc1ccc([N+](=O)[O-])cc1)N1CCN(Cc2ccccc2-c2ccccc2)CC1`, the IC50 in experiment [1] amounted to 3570 nM; in experiment [2], 2860 nM; in experiment [3], 330 nM; on Monoglyceride lipase, 670 nM.

With `O=C(Oc1ccc([N+](=O)[O-])cc1)N1CCC(=C(c2ccccc2)c2ccccc2)CC1`, the Ratio IC50 in the experiment filed under Mus musculus turned out to be 3. Moreover, the IC50 in experiment [1] stood at 3500 nM; in experiment [2], 1300 nM; against Monoglyceride lipase, 1390 nM.

For `O=C(Oc1ccc([N+](=O)[O-])cc1)N1CCC(C(O)(c2ccccc2)c2ccccc2)CC1`, the Ratio IC50 in the experiment filed under Mus musculus is 6. The IC50 is 4340 nM in experiment [1], 1100 nM in experiment [2] and 690 nM against Monoglyceride lipase.

Regarding `COc1cccc(C(O)(c2cccc(OC)c2)C2CCN(C(=O)Oc3ccc([N+](=O)[O-])cc3)CC2)c1`, the Ratio IC50 in the experiment filed under Mus musculus is 10. For the same molecule, the IC50 in experiment [1] came to 5830 nM; in experiment [2], 460 nM; against Monoglyceride lipase, 560 nM.

For the molecule `O=C(Oc1ccc([N+](=O)[O-])cc1)N1CCN(Cc2ccc3ccccc3n2)CC1`, the IC50 in experiment [1] was determined as 1040 nM; in experiment [2], 490 nM; in experiment [3], 910 nM; against Monoglyceride lipase, 80 nM.

Turning to `CN(C)c1ccc(C(O)(c2ccc(N(C)C)cc2)C2CCN(C(=O)Oc3ccc([N+](=O)[O-])cc3)CC2)cc1`, in the experiment listed under Mus musculus, the Ratio IC50 came out at 5. For the same molecule, the IC50 in experiment [1] worked out at 10500 nM; in experiment [2], 1020 nM; against Monoglyceride lipase, 2120 nM.

As for `CN(CCC(c1ccccc1)c1ccccc1)C(=O)Oc1ccc([N+](=O)[O-])cc1`, the IC50 (in experiment [1]; in experiment [2]; at Monoglyceride lipase) was above 50000 nM throughout.

On to `COc1ccc(C(c2ccc(OC)cc2)C2CCN(C(=O)Oc3ccc([N+](=O)[O-])cc3)CC2)cc1`, for which the Ratio IC50 in the experiment filed under Mus musculus is 549. Moreover, the results for the IC50 (in experiment [1]; in experiment [2]; at Monoglyceride lipase) were 40100 nM, 550 nM and 73 nM, respectively.

In the case of `COc1ccccc1C(O)(c1ccccc1OC)C1CCN(C(=O)Oc2ccc([N+](=O)[O-])cc2)CC1`, the IC50 in experiment [1] amounted to 15100 nM; in experiment [2], 1100 nM; against Monoglyceride lipase, 510 nM.

Turning to `COc1ccc(CN2CCN(C(=O)Oc3ccc([N+](=O)[O-])cc3)CC2)cc1`, the IC50 in experiment [1] amounted to 1050 nM; in experiment [2], 1270 nM; in experiment [3], 480 nM; on Monoglyceride lipase it was 1530 nM.

Take `CN(C(=O)Oc1ccc([N+](=O)[O-])cc1)C(c1ccccc1)c1ccccc1`: the IC50 (in experiment [1]; in experiment [2]; on Monoglyceride lipase) was above 50000 nM each time.

On to `COc1ccc(C(O)(c2ccc(OC)cc2)C2CCN(C(=O)Oc3ccc([N+](=O)[O-])cc3)CC2)cc1`, for which, in the experiment filed under Mus musculus, the Ratio IC50 turned out to be 68. Further, the IC50 in experiment [1] amounted to 2660 nM; in experiment [2] it was 2110 nM; on Monoglyceride lipase, 40 nM.

`O=C(Oc1ccc([N+](=O)[O-])cc1)N1CCN(Cc2ccccc2)CC1`: the IC50 is 930 nM in experiment [1], 740 nM in experiment [2], 610 nM in experiment [3] and 900 nM at Monoglyceride lipase.
